Experimental data reported in publication PMC8268672 (Bioorganic Chemistry, 2021).
pEC50: −log10 of the molar value. In brackets after ≈: the same amount, converted by molar mass. Like-named read-outs stand apart in the source and are kept apart here.

What was measured:
Sindbis virus = test: CPE reduction assay in Vero cells; type: cell-based; settings: read-out: Antiviral EC50, Sindbis virus
MT4 cells = settings: MT4 cell cultures; colorimetric MTT cell viability assay
[1] = system: Klebsiella aerogenes (NCIM-2098); test: Agar disk diffusion, inhibition zone; type: cell-based; settings: 100 µg/8 mm disc, triplicate, mean ± SD
[2] = system: Lactobacillus casei (NCIM-2651); test: Agar disk diffusion, inhibition zone; type: cell-based; settings: 100 µg/8 mm disc, triplicate, mean ± SD
[3] = system: Candida albicans (NCIM 2087); test: Agar disk diffusion, inhibition zone; type: cell-based; settings: 100 µg/8 mm disc, triplicate, mean ± SD
Punta Toro virus = test: CPE reduction assay in Vero cells; type: cell-based; settings: read-out: Antiviral EC50, Punta Toro virus
[4] = system: Cryptococcus neoformans (ATCC 9011); test: Agar disk diffusion, inhibition zone; type: cell-based; settings: 100 µg/8 mm disc, triplicate, mean ± SD
Vaccinia virus = test: microbe, parasite or virus in culture; type: cell-based; settings: Orthopoxvirus vaccinia, HEL, read-out: Antiviral EC50, Vaccinia virus
[5] = system: Influenza A/H1N1 A/Ned/378/05; test: CPE reduction assay in MDCK cells; type: cell-based; settings: Influenza A virus
[6] = system: Aspergillus fumigatus (NCIM 2081); test: MIC, broth microdilution; type: cell-based; settings: NCIM2081, read-out: Minimum inhibitory concentration (MIC), AF
In short: (§1)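 Antifungal MICs by CLSI broth microdilution in Sabouraud liquid medium. Test compounds and standard drugs are serially diluted two-fold from 512 to 0.25. The fungal broth culture is grown 24 h at 35 °C to a 0.5 McFarland turbidity, then adjusted with sterile solution to the final inoculum.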

[7] = system: Madin Darby canine kidney (MDCK) cells; settings: dog
Yellow Fever virus = test: microbe, parasite or virus in culture; type: cell-based; settings: Yellow fever virus, Vero, read-out: Antiviral EC50, Yellow Fever virus
[8] = system: Human embryonic lung (HEL) cells; settings: HEL cell cultures; microscopically detectable alteration of normal cell morphology
[9] = system: Pseudomonas aeruginosa (MCCB 0035); test: MIC, broth microdilution; type: cell-based; settings: read-out: Minimum inhibitory concentration (MIC), PA
In short: (§2)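 Broth microdilution per CLSI in Mueller-Hinton broth, using two-fold serial dilutions of test compound and reference drugs from 512 to 0.25. Bacterial broth cultures were grown 2-6 h to 0.5 McFarland turbidity, then diluted with sterile solution to the final inoculum. MIC is reported in µg/mL.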

Reovirus-1 = test: CPE reduction assay in Vero cells; type: cell-based; settings: read-out: Antiviral EC50, Reovirus-1
Vero cells = settings: Vero cell cultures; microscopically detectable alteration of normal cell morphology
Human Coronavirus (229E) = test: CPE reduction assay in HEL cells; type: cell-based; settings: read-out: Antiviral EC50, Human Coronavirus (229E)
[10] = system: Escherichia coli (ATCC 8739); test: MIC, broth microdilution; type: cell-based; settings: ATCC8739, read-out: Minimum inhibitory concentration (MIC), EC
In short: as §2

[11] = system: Influenza A/H3N2 A/HK/7/87; test: CPE reduction assay in MDCK cells; type: cell-based; settings: Influenza A virus
Para-influenza-3 virus = test: CPE reduction assay in Vero cells; type: cell-based, Parainfluenza-3 virus; settings: Vero, read-out: Antiviral EC50, Para-influenza-3 virus
Influenza B B/Ned/537/05 = test: CPE reduction assay in MDCK cells; type: cell-based; settings: Influenza B virus, read-out: Antiviral EC50, Influenza B B/Ned/537/05, MTS
[12] = system: Aspergillus niger (NCIM 2191); test: MIC, broth microdilution; type: cell-based; settings: NCIM2191, read-out: Minimum inhibitory concentration (MIC), AN
In short: as §1

Coxsackie virus B4 = test: CPE reduction assay in Vero cells; type: cell-based; settings: Enterovirus B, read-out: Antiviral EC50, Coxsackie virus B4
[13] = system: Bacillus cereus (NCIM-2458); test: MIC, broth microdilution; type: cell-based; settings: NCIM2458, read-out: Minimum inhibitory concentration (MIC), BC
In short: as §2

[14] = system: Bacillus cereus (NCIM-2458); test: Agar disk diffusion, inhibition zone; type: cell-based; settings: 100 µg/8 mm disc, triplicate, mean ± SD
[15] = system: Aspergillus niger (NCIM 2191); test: Agar disk diffusion, inhibition zone; type: cell-based; settings: 100 µg/8 mm disc, triplicate, mean ± SD
In short: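 For the fungal strain, discs soaked in test compound solution (DMSO stock diluted with distilled water) sat on seeded Mueller-Hinton agar. Clotrimazole was the reference. Incubation ran 48 h at 35 °C, in triplicate. Zone of growth inhibition recorded in mm as the mean diameter around each disc.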

[16] = system: Candida albicans (NCIM 2087); test: MIC, broth microdilution; type: cell-based; settings: NCIM2087, read-out: Minimum inhibitory concentration (MIC), CA
In short: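 CLSI broth microdilution in Sabouraud liquid medium, with test compound two-fold serially diluted from 512 to 0.25. Fungal broth culture grown 24 h at 35 °C to 0.5 McFarland turbidity, then adjusted with sterile solution to a final […] inoculum. MIC expressed in µg/mL.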

[17] = system: Pseudomonas aeruginosa (MCCB 0035); test: Agar disk diffusion, inhibition zone; type: cell-based; settings: 100 µg/8 mm disc, triplicate, mean ± SD
[18] = system: Staphylococcus aureus (ATCC 29213); test: MIC, broth microdilution; type: cell-based; settings: ATCC29213, read-out: Minimum inhibitory concentration (MIC), SA
In short: (§3)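 Antibacterial MICs by CLSI broth microdilution in Mueller-Hinton broth. Test compounds and standard drugs are serially diluted two-fold from 512 to 0.25. The bacterial broth culture is grown 2-6 h to a 0.5 McFarland turbidity, then adjusted with sterile solution to the final inoculum.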

Adeno virus-2 = test: CPE reduction assay in HEL cells; type: cell-based; settings: read-out: Antiviral EC50, Adeno virus-2
[19] = system: Aspergillus fumigatus (NCIM 2081); test: Agar disk diffusion, inhibition zone; type: cell-based; settings: 100 µg/8 mm disc, triplicate, mean ± SD
[20] = system: Streptococcus pneumonia (ATCC 49619); test: Agar disk diffusion, inhibition zone; type: cell-based; settings: 100 µg/8 mm disc, triplicate, mean ± SD
[21] = system: Salmonella typhimurium (NCIM-2501); test: Agar disk diffusion, inhibition zone; type: cell-based; settings: 100 µg/8 mm disc, triplicate, mean ± SD
[22] = system: Escherichia coli (ATCC 8739); test: Agar disk diffusion, inhibition zone; type: cell-based; settings: 100 µg/8 mm disc, triplicate, mean ± SD
In short: (§4)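 Agar disk diffusion on Mueller-Hinton agar plates seeded with a standard bacterial suspension. Test compound stock in DMSO, diluted with distilled water; 8 mm sterile filter-paper discs soaked in the solution. Ampicillin was the reference. Plates incubated at 35 °C for 24 h, in triplicate. Read-out is the average inhibition-zone diameter (mm) around each disc.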

[23] = system: Cryptococcus neoformans (ATCC 9011); test: MIC, broth microdilution; type: cell-based; settings: ATCC9011, read-out: Minimum inhibitory concentration (MIC), CN
In short: as §1

[24] = system: Klebsiella aerogenes (NCIM-2098); test: MIC, broth microdilution; type: cell-based; settings: NCIM2098, read-out: Minimum inhibitory concentration (MIC), KA
In short: as §3

[25] = system: Staphylococcus aureus (ATCC 29213); test: Agar disk diffusion, inhibition zone; type: cell-based; settings: 100 µg/8 mm disc, triplicate, mean ± SD
In short: as §4

[26] = read-out: Antiviral EC50, Influenza A/H1N1 A/Ned/378/05, MTS
[27] = read-out: Antiviral EC50, Influenza A/H1N1 A/Ned/378/05, visual CPE score
[28] = read-out: Antiviral EC50, Influenza A/H3N2 A/HK/7/87, MTS
[29] = read-out: Antiviral EC50, Influenza A/H3N2 A/HK/7/87, visual CPE score

Row | Compound | pEC50 (Sindbis virus) | Minimum cytotoxic conc. (MT4 cells) [µM] | Diameter of growth inhibition zone, KA [1] [mm] | Diameter of growth inhibition zone, LC [2] [mm] | Diameter of growth inhibition zone, CA [3] [mm] | pEC50 (Punta Toro virus) | Diameter of growth inhibition zone, CN [4] [mm] | pEC50 (Vaccinia virus) | pEC50 [5, 26] | pEC50 [5, 27] | MIC [6] [µg/mL] | Cytotoxicity, Minimum cytotoxic conc. [7] [µM] | pEC50 (Yellow Fever virus) | Minimum cytotoxic conc. [8] [µM] | MIC [9] [µg/mL] | pEC50 (Reovirus-1) | Minimum cytotoxic conc. (Vero cells) [µM] | pEC50 (Human Coronavirus (229E)) | MIC [10] [µg/mL] | pEC50 [11, 28] | other results
1 | Cc1ccc(S(=O)(=O)N2C(=O)CSC2c2ccccc2)cc1 (centres unmarked) [5a, 3-[(4-Methylphenyl)sulfonyl]-2-phenyl-1,3-thiazolidin-4-one] | < 4.00 | >125 | 07 ± 1.74 | 10 ± 0.4 | 10.8 ± 2.3 | < 4.00 | 8.2 ± 0.5 | < 4.00 | < 4.00 | < 4.00 | 64 (≈ 192 µM) | >100 | < 4.00 | >100 | 128 (≈ 384 µM) | < 4.00 | >100 | < 4.00 | 64 (≈ 192 µM) | < 4.00 | pEC50 [11, 29]: < 4.00; pEC50 (Para-influenza-3 virus): < 4.00; pEC50 (Influenza B B/Ned/537/05): < 4.00; MIC [12]: 32 µg/mL (≈ 96 µM); pEC50 (Coxsackie virus B4): < 4.00; MIC [13]: 128 µg/mL (≈ 384 µM); Diameter of growth inhibition zone, BC [14]: 08 ± 0.4 mm; Diameter of growth inhibition zone, AN [15]: 10.1 ± 1.1 mm; MIC [16]: 64 µg/mL (≈ 192 µM); Diameter of growth inhibition zone, PA [17]: 12.5 ± 0.6 mm; MIC [18]: 64 µg/mL (≈ 192 µM); pEC50 (Adeno virus-2): < 4.00; Diameter of growth inhibition zone, AF [19]: 10.2 ± 1.2 mm; Diameter of growth inhibition zone, SP [20]: 08 ± 0.8 mm; Diameter of growth inhibition zone, ST [21]: 07 ± 1.5 mm; Diameter of growth inhibition zone, EC [22]: 13.2 ± 1.1 mm; MIC [23]: 128 µg/mL (≈ 384 µM); MIC [24]: > 256 µg/mL; Diameter of growth inhibition zone, SA [25]: 13.8 ± 0.9 mm
2 | Cc1ccc(S(=O)(=O)N2C(=O)CSC2c2cccc(Br)c2)cc1 (centres unmarked) [5c, 2-(3-Bromophenyl)-3-[(4-methylphenyl)sulfonyl]-1,3-thiazolidin-4-one] | < 4.00 | >125 | 14 ± 0.6 | 14 ± 0.43 | 12.1 ± 0.9 | < 4.00 | 7.5 ± 0.5 | < 4.00 | < 4.00 | < 4.00 | 32 (≈ 77.6 µM) | >100 | < 4.00 | >100 | 16 (≈ 38.8 µM) | < 4.00 | >100 | < 4.00 | 16 (≈ 38.8 µM) | < 4.00 | pEC50 [11, 29]: < 4.00; pEC50 (Para-influenza-3 virus): < 4.00; pEC50 (Influenza B B/Ned/537/05): < 4.00; MIC [12]: 32 µg/mL (≈ 77.6 µM); pEC50 (Coxsackie virus B4): < 4.00; MIC [13]: 32 µg/mL (≈ 77.6 µM); Diameter of growth inhibition zone, BC [14]: 12 ± 0.32 mm; Diameter of growth inhibition zone, AN [15]: 12 ± 0.6 mm; MIC [16]: 32 µg/mL (≈ 77.6 µM); Diameter of growth inhibition zone, PA [17]: 16 ± 1.5 mm; MIC [18]: 32 µg/mL (≈ 77.6 µM); pEC50 (Adeno virus-2): < 4.00; Diameter of growth inhibition zone, AF [19]: 11 ± 1.5 mm; Diameter of growth inhibition zone, SP [20]: 10 ± 0.9 mm; Diameter of growth inhibition zone, ST [21]: 12 ± 0.32 mm; Diameter of growth inhibition zone, EC [22]: 19 ± 0.53 mm; MIC [23]: 64 µg/mL (≈ 155 µM); MIC [24]: 16 µg/mL (≈ 38.8 µM); Diameter of growth inhibition zone, SA [25]: 17 ± 1.2 mm
3 | Cc1ccc(S(=O)(=O)N2C(=O)CSC2c2ccc(C(C)C)cc2)cc1 (centres unmarked) [5n, 3-[(4-Methylphenyl)sulfonyl]-2-[4-(propan-2-yl)phenyl]-1,3-thiazolidin-4-one] | < 4.00 | >125 | 07 ± 0.7 | 07 ± 0.30 | 9 ± 1.5 | < 4.00 | 5 ± 0.3 | < 4.00 | < 4.00 | < 4.00 | > 512 | >100 | < 4.00 | >100 | > 256 | < 4.00 | >100 | < 4.00 | > 256 | < 4.00 | pEC50 [11, 29]: < 4.00; pEC50 (Para-influenza-3 virus): < 4.00; pEC50 (Influenza B B/Ned/537/05): < 4.00; MIC [12]: > 256 µg/mL; pEC50 (Coxsackie virus B4): < 4.00; MIC [13]: > 256 µg/mL; Diameter of growth inhibition zone, BC [14]: 07 ± 0.1 mm; Diameter of growth inhibition zone, AN [15]: 10 ± 1.2 mm; MIC [16]: > 256 µg/mL; Diameter of growth inhibition zone, PA [17]: 8.5 ± 1.5 mm; MIC [18]: > 256 µg/mL; pEC50 (Adeno virus-2): < 4.00; Diameter of growth inhibition zone, AF [19]: 9.5 ± 0.9 mm; Diameter of growth inhibition zone, SP [20]: 07 ± 0.6 mm; Diameter of growth inhibition zone, ST [21]: 07 ± 1.5 mm; Diameter of growth inhibition zone, EC [22]: 08 ± 0.65 mm; MIC [23]: > 512 µg/mL; MIC [24]: > 256 µg/mL
